Test results from ChEMBL document CHEMBL1124794, “Synthesis, chemistry, and antineoplastic activity of alpha-halopyridinium salts: potential pyridone prodrugs of acylated vinylogous carbinolamine tumor inhibitors” (J Med Chem, 1990).

Assays:
[1] = Hydrolysis were done at 25 degree C in 0.05 M phosphate buffer (pH 7.4); format: ADME
Outline: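 Model pyridinium salts were hydrolysed to pyridones at 25 °C in 0.05 M phosphate buffer, pH 7.4. Decay of the pyridinium UV absorption maximum was monitored over time, giving pseudo-first-order k_obs and half-life.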

[2] = Half life of the compound; format: ADME
[3] = system: P388; test: In vivo activity against P388 Lymphocytic Leukemia in CD2F1 mice at the dose of 50 mg/kg, activity expressed as % T/C; format: functional, Mus musculus
Outline: (§1)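 CD2F1 mice were inoculated with ascitic fluid holding ca. 10^6 P388 cells. Drug was given daily from 24 h after inoculation, from solutions or suspensions made fresh each day, some as a saline suspension. TDS is survivors/initial animals on day 5. BWD is body weight on day 5 minus day 1. %T/C compares median survival of treated and control mice.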

[4] = system: P388; test: In vivo activity against P388 Lymphocytic Leukemia in CD2F1 mice at the dose of 200 mg/kg, activity expressed as TDS; 4/4; format: functional, Mus musculus; outline: as §1
[5] = system: P388; test: In vivo activity against P388 Lymphocytic Leukemia in CD2F1 mice at the dose of 25 mg/kg, activity expressed as TDS; 4/4; format: functional, Mus musculus; outline: as §1
[6] = system: P388; test: In vivo activity against P388 Lymphocytic Leukemia in CD2F1 mice at the dose of 50 mg/kg, activity expressed as TDS; 4/4; format: functional, Mus musculus; outline: as §1
[7] = system: P388; test: In vivo body weight difference was determined in P388 Lymphocytic Leukemia in CD2F1 mice at the dose of 100 mg/kg; format: functional, Mus musculus
[8] = system: P388; test: In vivo body weight difference was determined in P388 Lymphocytic Leukemia in CD2F1 mice at the dose of 200 mg/kg; format: functional, Mus musculus
[9] = system: P388; test: In vivo body weight difference was determined in P388 Lymphocytic Leukemia in CD2F1 mice at the dose of 25 mg/kg; format: functional, Mus musculus
[10] = system: P388; test: In vivo body weight difference was determined in P388 Lymphocytic Leukemia in CD2F1 mice at the dose of 50 mg/kg; format: functional, Mus musculus
[11] = system: P388; test: In vivo activity against P388 Lymphocytic Leukemia in CD2F1 mice at the dose of 200 mg/kg, activity expressed as % T/C; format: functional, Mus musculus; outline: as §1
[12] = system: P388; test: In vivo activity against P388 Lymphocytic Leukemia in CD2F1 mice at the dose of 25 mg/kg, activity expressed as % T/C; format: functional, Mus musculus; outline: as §1
[13] = system: P388; test: In vivo activity against P388 Lymphocytic Leukemia in CD2F1 mice at the dose of 100 mg/kg, activity expressed as TDS; 4/4; format: functional, Mus musculus; outline: as §1
[14] = system: P388; test: In vivo activity against P388 Lymphocytic Leukemia in CD2F1 mice at the dose of 100 mg/kg, activity expressed as % T/C; format: functional, Mus musculus; outline: as §1
[15] = system: MX1; test: In vivo body weight difference was determined in murine MX-1 tumor system at the dose of 90 mg/kg; format: functional, Mus musculus
[16] = system: MX1; test: In vivo activity against murine MX-1 tumor system at the dose of 90mg/kg, activity expressed as %T/C.; format: functional, Mus musculus
[17] = system: MX1; test: In vivo activity against murine MX-1 tumor system at the dose of 180 mg/kg, activity expressed as TDS; 0/6; format: functional, Mus musculus
[18] = system: L1210; test: In vivo activity against murine L1210 tumor system at the dose of 50 mg/kg, activity expressed as KE; format: functional, Mus musculus
Outline: (§2)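 L1210 lymphocytic leukemia: ascitic fluid with ca. 10^6 cells injected ip into CD2F1 mice. Dosing started 24 h after inoculation and was repeated daily for five doses in total, from solutions or suspensions made fresh each day. Toxicity day survivors were scored on day 5. Body weight difference is day 5 minus day 1. %T/C is based on median survival time versus controls.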

[19] = system: MX1; test: In vivo activity against murine MX-1 tumor system at the dose of 90 mg/kg, activity expressed as TDS; 6/6; format: functional, Mus musculus
[20] = In vivo activity against murine M5076 tumor system at the dose of 90 mg/kg, activity expressed as KE; format: functional, Mus musculus
[21] = In vivo activity against murine M5076 tumor system at the dose of 90 mg/kg, activity expressed as %T/C.; format: functional, Mus musculus
[22] = In vivo activity against murine M5076 tumor system at the dose of mg/kg, activity expressed as %T/C.; format: functional, Mus musculus
[23] = In vivo activity against murine M5076 tumor system at the dose of 180 mg/kg, activity expressed as TDS; 3/10; format: functional, Mus musculus
Outline: (§3)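 M5076: ascitic fluid with ca. 10^6 cells inoculated ip into CD2F1 mice. Dosing started 24 h after inoculation and was then given every 4 days for four doses in total, from solutions or suspensions made fresh each day. Toxicity day survivors were scored on day 5. Body weight difference is day 14 minus day 1. %T/C is based on median survival time versus controls.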

[24] = In vivo activity against murine M5076 tumor system at the dose of 45 mg/kg, activity expressed as TDS; 10/10; format: functional, Mus musculus
[25] = In vivo activity against murine M5076 tumor system at the dose of 90 mg/kg, activity expressed as TDS; 10/10; format: functional, Mus musculus
[26] = system: L1210; test: In vivo activity against murine L1210 tumor system at the dose of 25 mg/kg, activity expressed as %T/C.; format: functional, Mus musculus; outline: as §2
[27] = system: L1210; test: In vivo activity against murine L1210 tumor system at the dose of 50 mg/kg, activity expressed as %T/C.; format: functional, Mus musculus; outline: as §2
[28] = system: L1210; test: In vivo activity against murine L1210 tumor system at the dose of 100 mg/kg, activity expressed as TDS; 0/6; format: functional, Mus musculus; outline: as §2
[29] = system: L1210; test: In vivo activity against murine L1210 tumor system at the dose of 25 mg/kg, activity expressed as TDS; 6/6; format: functional, Mus musculus; outline: as §2
[30] = system: L1210; test: In vivo body weight difference was determined in murine L1210 tumor system at the dose of 25 mg/kg; format: functional, Mus musculus
[31] = system: L1210; test: In vivo body weight difference was determined in murine L1210 tumor system at the dose of 50 mg/kg; format: functional, Mus musculus
[32] = system: L1210; test: In vivo activity against murine L1210 tumor system at the dose of 25 mg/kg, activity expressed as KE; format: functional, Mus musculus; outline: as §2
[33] = system: L1210; test: In vivo activity against murine L1210 tumor system at the dose of 50 mg/kg, activity expressed as TDS; 6/6; format: functional, Mus musculus; outline: as §2
[34] = In vivo body weight difference was determined in murine M5076 tumor system at the dose of 180 mg/kg; format: functional, Mus musculus
[35] = In vivo body weight difference was determined in murine M5076 tumor system at the dose of 45 mg/kg; format: functional, Mus musculus
[36] = In vivo body weight difference was determined in murine M5076 tumor system at the dose of 90 mg/kg; format: functional, Mus musculus
[37] = In vivo activity against murine M5076 tumor system at the dose of 45 mg/kg, activity expressed as KE; format: functional, Mus musculus; outline: as §3
[38] = system: P388; test: In vivo body weight difference was determined against P388 Lymphocytic Leukemia in CD2F1 mice at the dose of 100 mg/kg; format: functional, Mus musculus
[39] = system: P388; test: In vivo activity against P388 Lymphocytic Leukemia in CD2F1 mice at the dose of 12.5 mg/kg, activity expressed as TDS; 6/6; format: functional, Mus musculus; outline: as §1
[40] = system: P388; test: In vivo activity against P388 Lymphocytic Leukemia in CD2F1 mice at the dose of 200 mg/kg, activity expressed as TDS; 6/6; format: functional, Mus musculus; outline: as §1
[41] = system: P388; test: In vivo activity against P388 Lymphocytic Leukemia in CD2F1 mice at the dose of 25 mg/kg, activity expressed as TDS; 6/6; format: functional, Mus musculus; outline: as §1
[42] = system: P388; test: In vivo activity against P388 Lymphocytic Leukemia in CD2F1 mice at the dose of 400 mg/kg, activity expressed as TDS; 0/6; format: functional, Mus musculus; outline: as §1
[43] = system: P388; test: In vivo activity against P388 Lymphocytic Leukemia in CD2F1 mice at the dose of 50 mg/kg, activity expressed as TDS; 6/6; format: functional, Mus musculus; outline: as §1
[44] = system: P388; test: In vivo body weight difference was determined against P388 Lymphocytic Leukemia in CD2F1 mice at the dose of 12.5 mg/kg; format: functional, Mus musculus
[45] = system: P388; test: In vivo body weight difference was determined against P388 Lymphocytic Leukemia in CD2F1 mice at the dose of 200 mg/kg; format: functional, Mus musculus
[46] = system: P388; test: In vivo body weight difference was determined against P388 Lymphocytic Leukemia in CD2F1 mice at the dose of 25 mg/kg; format: functional, Mus musculus
[47] = system: P388; test: In vivo body weight difference was determined against P388 Lymphocytic Leukemia in CD2F1 mice at the dose of 50 mg/kg; format: functional, Mus musculus
[48] = system: P388; test: In vivo activity against P388 Lymphocytic Leukemia in CD2F1 mice at the dose of 100 mg/kg, activity expressed as KE; format: functional, Mus musculus
[49] = system: P388; test: In vivo activity against P388 Lymphocytic Leukemia in CD2F1 mice at the dose of 12.5 mg/kg, activity expressed as KE; format: functional, Mus musculus
[50] = system: P388; test: In vivo activity against P388 Lymphocytic Leukemia in CD2F1 mice at the dose of 25 mg/kg, activity expressed as KE; format: functional, Mus musculus
[51] = system: P388; test: In vivo activity against P388 Lymphocytic Leukemia in CD2F1 mice at the dose of 50 mg/kg, activity expressed as KE; format: functional, Mus musculus
[52] = system: P388; test: In vivo activity against P388 Lymphocytic Leukemia in CD2F1 mice at the dose of 12.5 mg/kg, activity expressed as % T/C; format: functional, Mus musculus; outline: as §1
[53] = system: P388; test: In vivo activity against P388 Lymphocytic Leukemia in CD2F1 mice at the dose of 100 mg/kg, activity expressed as TDS; 6/6; format: functional, Mus musculus; outline: as §1

Cc1cc(Br)c(Cl)[n+](C)c1.O=S(=O)([O-])C(F)(F)F
K obs [1]: 0.041 min⁻¹ | half-life [2]: 17 h

Cc1cc(Cl)c(Cl)[n+](C)c1.O=S(=O)([O-])C(F)(F)F
K obs [1]: 0.000917 min⁻¹ | half-life [2]: 12.6 h

CC(C)NC(=O)OCc1c(COC(=O)NC(C)C)c(-c2cc(Br)c(Cl)[n+](C)c2)n2c1CCC2.[I-]
T/C [3]: 118% | TDS [4]: 4 | TDS [5]: 4 | TDS [6]: 4 | BWD [7]: -1 g | BWD [8]: -0.7 g | BWD [9]: -0.6 g | BWD [10]: -0.4 g | T/C [11]: 105% | T/C [12]: 124% | TDS [13]: 4 | T/C [14]: 122%

CC(C)NC(=O)OCc1c(COC(=O)NC(C)C)c(-c2ccc(F)[n+](C)c2)n2c1CCC2.[I-]
BWD [15]: 0.5 g | T/C [16]: 18% | TDS [17]: 0 | KE [18]: -2.03 | TDS [19]: 6 | KE [20]: -1.4 | T/C [21]: 125% | T/C [22]: 115% | TDS [23]: 3 | TDS [24]: 10 | TDS [25]: 10 | T/C [26]: 119% | T/C [27]: 123% | TDS [28]: 0 | TDS [29]: 6 | BWD [30]: -0.7 g | BWD [31]: -0.7 g | KE [32]: -2.09 | TDS [33]: 6 | BWD [34]: -1.4 g | BWD [35]: -0.5 g | BWD [36]: -1.8 g | KE [37]: -1.79 | BWD [38]: 0.1 g | T/C [3]: 141% | TDS [39]: 6 | TDS [40]: 2 | TDS [41]: 6 | TDS [42]: 0 | TDS [43]: 6 | BWD [44]: 1.2 g | BWD [45]: -0.1 g | BWD [46]: -0.1 g | BWD [47]: 0.6 g | KE [48]: 1.54 | KE [49]: -1.42 | KE [50]: 0.06 | KE [51]: 0.32 | T/C [52]: 112% | T/C [12]: 137% | TDS [53]: 6 | T/C [14]: 158%

CCOC(=O)c1cc(Cl)[n+](C)c(Cl)c1.CS(=O)(=O)[O-]
K obs [1]: 0.114 min⁻¹ | half-life [2]: 2.1 h

Cc1ccc(Cl)[n+](C)c1.O=S(=O)([O-])C(F)(F)F
K obs [1]: 0.000708 min⁻¹ | half-life [2]: 269 h
